Reference: ChEMBL document CHEMBL3588757, “Structure-based design, synthesis and biological testing of piperazine-linked bis-epipodophyllotoxin etoposide analogs” (Bioorg Med Chem, 2015)
Calls of active or inactive are those of the source. The rule behind the calls is not given here.

Legend:
K562 [1] = test: Induction of apoptosis in human K562 cells assessed as increase in caspase 3/7 activity at 1 uM by luminescence analysis; assay type: functional, cell-based; details: TDE = time-dependent effect
Method in brief: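 K562 cells at 2 × 10^5 cells/mL treated with vehicle or 1 µM compound for 24 or 48 h. Lysates assayed with a luminogenic DEVD-aminoluciferin caspase-3/7 substrate and read by luminescence. Four wells (eight for control); unpaired t-test vs control; repeated on two days.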

[2] = target: DNA topoisomerase 2-alpha (Homo sapiens) (UniProt P11388); test: Inhibition of full-length human recombinant topoisomerase 2-alpha assessed as conversion of […] DNA at 100 uM by ethidium bromide based gel-assay
Sequence of DNA topoisomerase 2-alpha (Homo sapiens) (P11388 whole entry): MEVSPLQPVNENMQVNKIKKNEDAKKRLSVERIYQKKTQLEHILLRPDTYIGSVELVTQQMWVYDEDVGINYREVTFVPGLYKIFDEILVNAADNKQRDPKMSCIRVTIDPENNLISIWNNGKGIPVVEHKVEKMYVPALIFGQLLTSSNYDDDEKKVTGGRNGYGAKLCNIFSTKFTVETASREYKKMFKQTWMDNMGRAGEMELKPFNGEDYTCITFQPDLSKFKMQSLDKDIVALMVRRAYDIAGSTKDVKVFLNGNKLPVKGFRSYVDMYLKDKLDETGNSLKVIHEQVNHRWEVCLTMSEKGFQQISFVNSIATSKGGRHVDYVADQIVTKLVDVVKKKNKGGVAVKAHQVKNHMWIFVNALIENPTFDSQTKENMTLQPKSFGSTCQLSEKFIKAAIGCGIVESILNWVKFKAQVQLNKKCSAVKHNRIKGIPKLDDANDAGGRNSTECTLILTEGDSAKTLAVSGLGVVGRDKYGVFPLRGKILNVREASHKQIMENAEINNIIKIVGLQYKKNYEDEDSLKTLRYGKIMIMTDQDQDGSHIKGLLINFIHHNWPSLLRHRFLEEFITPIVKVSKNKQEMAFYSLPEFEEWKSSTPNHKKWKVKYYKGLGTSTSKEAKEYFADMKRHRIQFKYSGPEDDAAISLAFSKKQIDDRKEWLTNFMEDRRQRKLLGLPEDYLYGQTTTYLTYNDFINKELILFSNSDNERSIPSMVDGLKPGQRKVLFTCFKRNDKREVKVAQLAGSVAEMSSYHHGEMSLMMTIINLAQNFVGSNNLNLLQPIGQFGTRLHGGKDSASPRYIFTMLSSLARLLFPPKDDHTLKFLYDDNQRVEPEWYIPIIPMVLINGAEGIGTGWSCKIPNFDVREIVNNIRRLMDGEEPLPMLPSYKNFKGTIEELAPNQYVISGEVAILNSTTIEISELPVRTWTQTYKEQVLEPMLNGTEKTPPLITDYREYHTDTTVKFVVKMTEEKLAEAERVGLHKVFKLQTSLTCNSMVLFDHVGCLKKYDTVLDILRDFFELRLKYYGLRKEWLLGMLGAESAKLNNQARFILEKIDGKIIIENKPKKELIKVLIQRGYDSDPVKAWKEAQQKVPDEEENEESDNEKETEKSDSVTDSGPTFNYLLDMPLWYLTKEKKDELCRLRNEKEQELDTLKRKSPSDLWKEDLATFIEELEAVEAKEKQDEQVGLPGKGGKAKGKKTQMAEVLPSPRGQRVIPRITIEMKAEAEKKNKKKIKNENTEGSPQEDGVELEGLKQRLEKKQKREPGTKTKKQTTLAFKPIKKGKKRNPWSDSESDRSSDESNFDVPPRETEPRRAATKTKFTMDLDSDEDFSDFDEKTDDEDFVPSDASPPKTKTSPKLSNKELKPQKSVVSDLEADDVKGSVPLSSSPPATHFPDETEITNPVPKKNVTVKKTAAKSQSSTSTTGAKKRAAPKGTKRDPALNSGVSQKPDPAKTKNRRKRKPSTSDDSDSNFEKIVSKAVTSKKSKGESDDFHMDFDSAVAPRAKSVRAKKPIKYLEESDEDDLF

HCT-116 = test: Cytotoxicity against human HCT116 cells assessed as cell growth at 5 uM by SRB assay; assay type: functional; details: read-out: Activity
Method in brief: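 Measured in the NCI-60 human tumour cell line panel using five-dose testing. Growth was recorded at each dose for each cell line, and a GI50 was derived for each line.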

CHO [3] = test: Induction of cell cycle arrest in CHO cells assessed as accumulation at G2/M phase at 1 uM by propidium iodide staining based flow cytometry; assay type: functional; details: Cricetulus griseus
SK-MEL-5 = test: Cytotoxicity against human SK-MEL-5 cells assessed as cell growth at 0.5 uM by SRB assay; assay type: functional; details: read-out: Activity
SF-295 = test: Cytotoxicity against human SF295 cells by SRB assay; assay type: functional
Method in brief: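 NCI-60 panel screen; 5-dose testing giving GI50 per cell line, plus a single 10 µM one-dose test. Method details not given beyond the NCI screen.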

MDA-MB-231 = test: Cytotoxicity against human MDA-MB-231/ATCC cells assessed as cell growth at 0.5 uM by SRB assay; assay type: functional; details: read-out: Activity
ACHN = test: Cytotoxicity against human ACHN cells assessed as cell growth at 0.5 uM by SRB assay; assay type: functional; details: read-out: Activity
SK-OV-3 = test: Cytotoxicity against human SKOV3 cells assessed as cell growth at 50 uM by SRB assay; assay type: functional; details: read-out: Activity
SN12C = test: Cytotoxicity against human SN12C cells assessed as cell growth at 50 uM by SRB assay; assay type: functional; details: read-out: Activity
CHO [4] = test: Induction of apoptosis in CHO cells assessed as increase in sub-G0/G1 cell population at 1 uM after 49 hrs by propidium iodide staining based flow cytometry; assay type: functional; details: Cricetulus griseus
Method in brief: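 CHO cells grown to confluence in α-MEM/10% FCS, serum-starved 48 h (0% FCS), then seeded at 2 × 10^5 cells/mL and repleted with 10% FCS. Continuously treated from repletion with 1 µM compound (10 µM etoposide, DMSO control) for various times. Propidium iodide DNA staining, flow cytometric phase distribution including sub-G0/G1.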

CCRF-CEM = test: Cytotoxicity against human CCRF-CEM cells assessed as cell growth at 0.5 uM by SRB assay; assay type: functional; details: read-out: Activity
K562 [5] = test: Induction of apoptosis in human K562 cells assessed as increase in proportion of apoptotic and apoptotic/necrotic cells at 1 uM after 24 to 48 hrs by annexin V-FITC/propidium iodide staining based two-color fluorescence flow cytometry; assay type: functional, cell-based
Method in brief: (§1)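 K562 cells (1 × 10^6/mL), untreated or given 1 µM compound (10 µM etoposide control) at 37 °C for 24 h or 48 h. Annexin V-FITC plus propidium iodide two-colour flow cytometry. Cells are scored as viable, apoptotic-only (annexin+/PI−), apoptotic/necrotic (annexin+/PI+) or necrotic.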

K562 [6] = test: Induction of apoptosis in human K562 cells assessed as decrease in proportion of viable cells at 1 uM after 24 to 48 hrs by annexin V-FITC/propidium iodide staining based two-color fluorescence flow cytometry; assay type: functional, cell-based; method in brief: as §1
[7] = target: DNA topoisomerase 2-alpha (Homo sapiens) (UniProt P11388); test: Inhibition of full-length human recombinant topoisomerase 2-alpha-mediated decatenation activity of kDNA at >10 uM by ethidium bromide based gel-assay
SF-539 = test: Cytotoxicity against human SF539 cells assessed as cell growth at 50 uM by SRB assay; assay type: functional; details: read-out: Activity
[8] = read-out: LC50 (the source's name)
[9] = read-out: pLC50 (the source's name) (converted)

Q: COc1cc([C@@H]2c3cc4c(cc3[C@@H](NC(=O)CN3CCN(CCCCCCCCCCN5CCN(CC(=O)N[C@@H]6c7cc8c(cc7[C@@H](c7cc(OC)c(O)c(OC)c7)[C@H]7C(=O)OC[C@@H]76)OCO8)CC5)CC3)[C@H]3COC(=O)[C@H]23)OCO4)cc(OC)c1O was tested. Which Activity (K562 [1]) did it give?
A: The Activity was “tde”.

Q: What about the “Inhibition (qualitative activity call)” value [2] of the same compound?
A: The value was “Active”.

Q: What about the growth at 5 µM (HCT-116) of the same compound?
A: Its growth at 5 µM is -15%.

Q: What about the Activity (CHO [3]) of the same compound?
A: The Activity was “Active”.

Q: And the growth at 0.5 µM (SK-MEL-5)?
A: The growth at 0.5 µM was 83%.

Q: What about the GI50 (SF-295; read-out: GI50) of the same compound?
A: The GI50 was 0.894 µM.

Q: And the CC50 (SF-295; [8])?
A: The CC50 was greater than 50 µM.

Q: What about the TGI (SF-295; read-out: TGI) of the same compound?
A: The TGI was 9.49 µM.

Q: And the GI50 (SF-295; read-out: pGI50 (converted))?
A: Its GI50 is 0.891 µM.

Q: And the CC50 (SF-295; [9])?
A: The CC50 was greater than 50.1 µM.

Q: What about the TGI (SF-295; read-out: pTGI (converted)) of the same compound?
A: The TGI was 9.55 µM.

Q: And the growth at 0.5 µM (MDA-MB-231)?
A: Its growth at 0.5 µM is 87%.

Q: And the growth at 0.5 µM (ACHN)?
A: Its growth at 0.5 µM is 41%.

Q: What about the growth at 50 µM (SK-OV-3) of the same compound?
A: The growth at 50 µM was -100%.

Q: What about the growth at 50 µM (SN12C) of the same compound?
A: Its growth at 50 µM is -44%.

Q: And the Activity (CHO [4])?
A: The Activity was “Active”.

Q: And the growth at 0.5 µM (CCRF-CEM)?
A: Its growth at 0.5 µM is 4%.

Q: What about the Activity (K562 [5]) of the same compound?
A: The Activity was “Active”.

Q: And the Activity (K562 [6])?
A: Its Activity is “Active”.

Q: And the “Inhibition of decatenation activity (qualitative)” value [7]?
A: The value was “Active”.

Q: Which results are given for COc1cc([C@@H]2c3cc4c(cc3[C@@H](NC(=O)CN3CCN(CCCCCCN5CCN(CC(=O)N[C@@H]6c7cc8c(cc7[C@@H](c7cc(OC)c(O)c(OC)c7)[C@H]7C(=O)OC[C@@H]76)OCO8)CC5)CC3)[C@H]3COC(=O)[C@H]23)OCO4)cc(OC)c1O?
A: growth at 5 µM (HCT-116): 40%; growth at 50 µM (SF-539): -38%; growth at 0.5 µM (SK-MEL-5): 85%; GI50 (SF-295; read-out: GI50): 4.92 µM; CC50 (SF-295; [8]): > 50 µM; TGI (SF-295; read-out: TGI): > 50 µM; GI50 (SF-295; read-out: pGI50 (converted)): 4.9 µM; CC50 (SF-295; [9]): > 50.1 µM; TGI (SF-295; read-out: pTGI (converted)): > 50.1 µM; growth at 0.5 µM (MDA-MB-231): 97%; growth at 0.5 µM (ACHN): 95%; growth at 0.5 µM (CCRF-CEM): 31%
